Laboratory results taken from ChEMBL document CHEMBL1152325, “Antioxidant and anticholinesterase activity evaluation of ent-kaurane diterpenoids from Sideritis arguta” (J Nat Prod, 2009).

How the values were obtained:
Cholinesterase = Cholinesterase (Homo sapiens, UniProt P06276); assay: Inhibition of BChE by spectrophotometry
Acetylcholinesterase = Acetylcholinesterase (Homo sapiens, UniProt P22303); assay: Inhibition of AChE by spectrophotometry
[1] = system: Radical scavenging activity; assay: Antioxidant activity assessed as DPPH radical scavenging activity; type: functional
Method in brief: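 DPPH free-radical scavenging by the Blois method on extracts and diterpenoids. Tested at four concentrations in triplicate analyses, given as mean ± SD. Results expressed as IC50 (µg/mL).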

[2] = Antioxidant activity against beta-carotene and linoleic acid assessed as inhibition of bleaching of beta-carotene; type: functional
Method in brief: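 β-Carotene–linoleic acid model system on extracts and isolated diterpenoids. Bleaching inhibition was measured at four concentrations in triplicate, reported as mean ± SD. IC50 in µg/mL.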

[3] = Antioxidant activity assessed as superoxide radical scavenging activity by phenazin methosulphate-NADH-NBT assay; type: functional
Method in brief: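 Superoxide-anion scavenging by the NADH-PMS-NBT method after Liu et al. Extracts and diterpenoids were tested at four concentrations in triplicate, as mean ± SD. IC50 reported in µg/mL.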

Sequence of Cholinesterase (P06276 whole entry): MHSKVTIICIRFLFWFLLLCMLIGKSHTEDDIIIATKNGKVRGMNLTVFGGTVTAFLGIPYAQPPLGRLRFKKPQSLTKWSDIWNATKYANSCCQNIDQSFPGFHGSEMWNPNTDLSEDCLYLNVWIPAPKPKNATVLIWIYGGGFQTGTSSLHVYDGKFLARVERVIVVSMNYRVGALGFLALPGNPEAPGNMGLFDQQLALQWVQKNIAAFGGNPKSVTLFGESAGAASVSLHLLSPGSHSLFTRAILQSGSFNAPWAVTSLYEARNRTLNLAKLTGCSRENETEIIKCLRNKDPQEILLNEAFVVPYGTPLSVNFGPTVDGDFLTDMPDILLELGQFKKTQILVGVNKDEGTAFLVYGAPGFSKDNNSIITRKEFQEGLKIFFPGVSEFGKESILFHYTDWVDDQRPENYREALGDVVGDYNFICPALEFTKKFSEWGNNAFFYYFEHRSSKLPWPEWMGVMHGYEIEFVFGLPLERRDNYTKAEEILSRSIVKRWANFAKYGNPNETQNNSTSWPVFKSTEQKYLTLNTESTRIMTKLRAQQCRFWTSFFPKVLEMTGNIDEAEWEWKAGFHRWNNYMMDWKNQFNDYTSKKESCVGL
Sequence of Acetylcholinesterase (P22303 whole entry): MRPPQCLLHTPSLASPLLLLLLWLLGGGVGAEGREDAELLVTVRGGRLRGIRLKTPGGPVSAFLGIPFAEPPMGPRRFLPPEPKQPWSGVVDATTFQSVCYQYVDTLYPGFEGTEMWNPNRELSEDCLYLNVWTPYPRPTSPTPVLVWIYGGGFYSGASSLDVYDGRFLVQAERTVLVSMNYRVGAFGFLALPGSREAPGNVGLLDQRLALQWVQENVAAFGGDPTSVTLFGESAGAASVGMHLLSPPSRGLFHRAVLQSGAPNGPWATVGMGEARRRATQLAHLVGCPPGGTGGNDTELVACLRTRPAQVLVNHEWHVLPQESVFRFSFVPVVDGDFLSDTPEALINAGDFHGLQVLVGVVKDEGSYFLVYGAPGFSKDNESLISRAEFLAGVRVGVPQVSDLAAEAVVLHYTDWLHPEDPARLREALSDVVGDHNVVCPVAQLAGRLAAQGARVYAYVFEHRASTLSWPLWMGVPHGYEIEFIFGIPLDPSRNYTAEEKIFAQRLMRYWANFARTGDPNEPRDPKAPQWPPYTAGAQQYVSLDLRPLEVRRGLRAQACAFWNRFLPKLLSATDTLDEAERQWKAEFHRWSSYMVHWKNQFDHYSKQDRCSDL

Row | Molecule | IC50 (Cholinesterase) [µM] | IC50 (Acetylcholinesterase; read-out: IC50) [µM] | IC50 [1] | IC50 [2] [µg/mL] | IC50 [3] | IC50 ([3]; read-out: IC50) [µM] | IC50 (Acetylcholinesterase) | IC50 ([1]; read-out: IC50) [µM] | IC50 ([2]; read-out: IC50) [µM]
1 | C=C1C[C@]23C[C@H]1CC[C@H]2[C@]1(C)CCC[C@](C)(CO)[C@@H]1C[C@@H]3O | 21.1 | 22.8 | Not Active | 43.1 | Not Active | – | – | – | –
2 | Cc1c(C)c2c(c(C)c1O)CC[C@@](C)(CCC[C@H](C)CCC[C@H](C)CCCC(C)C)O2 [ALPHA-TOCOPHEROL] | – | – | 12.26 µg/mL | 2.1 | – | – | – | – | –
3 | COc1ccc(O)c(C(C)(C)C)c1.COc1ccc(O)cc1C(C)(C)C [BUTYLATED HYDROXYANISOLE] | – | – | 5.88 µg/mL | 1.5 | – | 27.1 | – | – | –
4 | Cc1cc(C(C)(C)C)c(O)c(C(C)(C)C)c1 [BUTYLATED HYDROXYTOLUENE] | – | – | 66.73 µg/mL | 1.3 | – | – | – | – | –
5 | CC(=O)OC[C@@]1(C)CCC[C@]2(C)[C@H]1C[C@H](OC(C)=O)[C@@]13C[C@@H](CC[C@@H]21)[C@](C)(O)C3 [DIACETYLDISTANOL] | 176 | – | – | – | – | > 200 | Not Active | > 200 | > 200
6 | C=C1[C@@H]2CC[C@H]3[C@]4(C)CCC[C@](C)(CO)[C@@H]4C[C@H](O)[C@]3(C2)[C@@H]1O [EUBOTRIOL] | 98.1 | – | – | – | – | > 200 | Not Active | > 200 | > 200
7 | C[C@]1(CO)CCC[C@]2(C)[C@H]1C[C@H](O)[C@@]13C[C@@H](CC[C@@H]21)[C@]1(C)O[C@@H]13 [SIDEROXOL] | 25 | 14.5 | – | – | – | > 200 | – | > 200 | > 200
8 | EUBOL | 23.2 | – | – | – | – | > 200 | Not Active | > 200 | > 200
9 | ent-7alpha-acetoxy-15alpha,18-dihydroxykaur-16-ene | > 200 | > 200 | – | – | – | > 200 | – | > 200 | > 200
